Tests used:
Type in all cases: functional, cell-based
[1] = Cytotoxicity against human SMMC-7721 cells after 48 hrs by MTT assay; settings: SMMC-7721, 48 h
How it was run: (§1)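 Adherent cells grown in DMEM with 10% FBS at 37 °C under 5% CO2. Cells were seeded in 96-well plates and left 12 h to attach, then exposed in triplicate to a range of compound concentrations for 48 h, with cisplatin as positive control. MTT read-out was absorbance at 570 nm (reference 630 nm). IC50 was derived by the Reed–Muench method.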

[2] = Cytotoxicity against human H460 cells after 48 hrs by MTT assay; settings: NCI-H460, 48 h; how it was run: as §1
MCF7 = assay: Cytotoxicity against human MCF7 cells after 48 hrs by MTT assay; settings: MCF7, 48 h; how it was run: as §1
HeLa = assay: Cytotoxicity against human HeLa cells after 48 hrs by MTT assay; how it was run: as §1
[3] = Cytotoxicity against human HL60 cells after 48 hrs by MTT assay; settings: HL-60, 48 h
How it was run: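 HL-60 suspension cells were grown in DMEM with 10% FBS at 37 °C under 5% CO2. They were seeded at 1 × 10^5 cells/mL in 96-well plates just before compound addition, then exposed in triplicate to graded concentrations for 48 h, with cisplatin as positive control. MTT absorbance was read at 570 nm against 630 nm reference. IC50 was calculated by the Reed–Muench method.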

CC(=O)O[C@@H]1C[C@@]23C[C@@]24CC[C@H](O[C@@H]2OC[C@@H](O)[C@H](O)[C@H]2O)C(C)(C)[C@@H]4CC[C@H]3[C@]2(C)C[C@@H]3O[C@]4(O)[C@H](OC(C)(C)[C@@H]4O)[C@@H](C)[C@@H]3[C@@]12C
IC50 [1]: > 10 µM | IC50 [2]: > 10 µM | IC50 (MCF7): > 10 µM | IC50 (HeLa): > 10 µM | IC50 [3]: > 10 µM

CC(=O)O[C@@H]1C[C@@]23C[C@@]24CC[C@H](O[C@@H]2OC[C@@H](O)[C@H](O)[C@H]2O)C(C)(C)[C@@H]4CC[C@H]3[C@]2(C)[C@@H](O)[C@]34O[C@H](C[C@@H](C)[C@@H]3[C@@]12C)[C@@H](C(C)(C)O)O4
IC50 [1]: > 10 µM | IC50 [2]: > 10 µM | IC50 (MCF7): > 10 µM | IC50 (HeLa): > 10 µM | IC50 [3]: > 10 µM

CC(=O)O[C@@H]1C[C@@]23C[C@@]24CC[C@H](O[C@@H]2OC[C@@H](O)[C@H](O)[C@H]2O)C(C)(C)[C@@H]4CC[C@H]3[C@]2(C)C[C@@H]3OC(C(O)C(C)(C)O)=C[C@@H](C)[C@@H]3[C@@]12C (stereo not given in full)
IC50 [1]: > 10 µM | IC50 [2]: > 10 µM | IC50 (MCF7): > 10 µM | IC50 (HeLa): > 10 µM | IC50 [3]: > 10 µM

CC(=O)O[C@@H]1CO[C@@H](O[C@H]2CC[C@]34C[C@]35CC[C@]3(C)[C@H]6[C@H](C)C[C@H]7O[C@@]6(O[C@@H]7C(C)(C)OC(C)=O)[C@H](O)[C@@]3(C)[C@@H]5CC[C@H]4C2(C)C)[C@H](O)[C@H]1O
IC50 [1]: 6.3 µM | IC50 [2]: > 10 µM | IC50 (MCF7): > 10 µM | IC50 (HeLa): > 10 µM | IC50 [3]: > 10 µM

CC(=O)O[C@@H]1C[C@@]23C[C@@]24CC[C@H](O[C@@H]2OC[C@@H](O)[C@H](O)[C@H]2O)C(C)(C)[C@@H]4CC[C@H]3[C@]2(C)C[C@@H]3O[C@](O)(C(=O)C(C)C)C[C@@H](C)[C@@H]3[C@@]12C
IC50 [1]: > 10 µM | IC50 [2]: > 10 µM | IC50 (MCF7): > 10 µM | IC50 (HeLa): > 10 µM | IC50 [3]: > 10 µM

C[C@H](CC(=O)[C@@H]1OC1(C)C)[C@H]1C(=O)C[C@@]2(C)C3=CC[C@H]4C(C)(C)[C@@H](O[C@@H]5OC[C@@H](O)[C@H](O)[C@H]5O)CC[C@]4(O)CC3=CC[C@]12C
IC50 [1]: > 10 µM | IC50 [2]: > 10 µM | IC50 (MCF7): > 10 µM | IC50 (HeLa): > 10 µM | IC50 [3]: > 10 µM

C[C@H](CC(=O)[C@@H](O)C(C)(C)O)[C@H]1C(=O)C[C@@]2(C)C3=CC[C@@H]4C(=CC[C@H](O)C4(C)C)CC3=CC[C@]12C
IC50 [1]: > 10 µM | IC50 [2]: > 10 µM | IC50 (MCF7): > 10 µM | IC50 (HeLa): > 10 µM | IC50 [3]: > 10 µM

C[C@H](CC(=O)[C@H](O)C(C)(C)O)[C@H]1C(=O)C[C@@]2(C)C3=CC[C@@H]4C(=CC[C@H](O)C4(C)C)CC3=CC[C@]12C
IC50 [1]: > 10 µM | IC50 [2]: > 10 µM | IC50 (MCF7): > 10 µM | IC50 (HeLa): > 10 µM | IC50 [3]: > 10 µM

CC(=O)O[C@@H]1C[C@@]23C[C@@]24CC[C@H](O[C@@H]2OC[C@@H](O)[C@H](O)[C@H]2O)C(C)(C)[C@@H]4CC[C@H]3[C@]2(C)C[C@@H]3O[C@@]4(C[C@@H](C)[C@@H]3[C@@]12C)OC[C@]1(C)O[C@H]41
IC50 [1]: > 10 µM | IC50 [2]: > 10 µM | IC50 (MCF7): > 10 µM | IC50 (HeLa): > 10 µM | IC50 [3]: > 10 µM

C[C@H](CC(=O)[C@@H]1OC1(C)C)[C@H]1C(=O)C[C@@]2(C)C3=CC[C@H]4C(C)(C)[C@@H](O[C@@H]5OC[C@@H](O)[C@H](O)[C@H]5O)CC[C@@]4(O)CC3=CC[C@]12C
IC50 [1]: > 10 µM | IC50 [2]: > 10 µM | IC50 (MCF7): > 10 µM | IC50 (HeLa): > 10 µM | IC50 [3]: > 10 µM

CC(=O)O[C@@H]1C[C@@]23C[C@@]24CC[C@H](O[C@@H]2OC[C@@H](O)[C@H](O)[C@H]2O)C(C)(C)[C@@H]4CC[C@H]3[C@]2(C)C[C@@H]3O[C@]4(C[C@@H](C)[C@@H]3[C@@]12C)O[C@H](O)[C@@]1(C)O[C@@H]41 [ACTEIN]
IC50 [1]: > 10 µM | IC50 [2]: > 10 µM | IC50 (MCF7): > 10 µM | IC50 (HeLa): > 10 µM | IC50 [3]: > 10 µM

C=C(C)[C@@H](O)C(=O)C[C@@H](C)[C@H]1C(=O)C[C@@]2(C)C3=CC[C@H]4C(C)(C)[C@@H](O[C@@H]5OC[C@@H](O)[C@H](O)[C@H]5O)CC[C@@]45C[C@]35[C@@H](O)C[C@]12C
IC50 [1]: > 10 µM | IC50 [2]: > 10 µM | IC50 (MCF7): > 10 µM | IC50 (HeLa): > 10 µM | IC50 [3]: > 10 µM

CC(=O)O[C@@H]1[C@@H](O)[C@H](O[C@H]2CC[C@]34C[C@]35CC[C@]3(C)[C@H]6[C@H](C)C[C@H]7O[C@@]6(O[C@@H]7C(C)(C)OC(C)=O)[C@H](O)[C@@]3(C)[C@@H]5CC[C@H]4C2(C)C)OC[C@H]1O
IC50 [1]: 5.5 µM | IC50 [2]: > 10 µM | IC50 (MCF7): > 10 µM | IC50 (HeLa): > 10 µM | IC50 [3]: > 10 µM

C[C@H](CC(=O)[C@H](O)C(C)(C)O)[C@H]1C(=O)C[C@@]2(C)C3=CC[C@H]4C(C)(C)[C@@H](O[C@@H]5OC[C@@H](O)[C@H](O)[C@H]5O)CC[C@@]4(O)CC3=CC[C@]12C
IC50 [1]: > 10 µM | IC50 [2]: > 10 µM | IC50 (MCF7): > 10 µM | IC50 (HeLa): > 10 µM | IC50 [3]: > 10 µM

C[C@@H]1C[C@H]2O[C@@]3(O[C@@H]2C(C)(C)O)[C@H](O)[C@@]2(C)[C@@H]4CC[C@H]5C(C)(C)[C@@H](O[C@@H]6OC[C@@H](O)[C@H](O)[C@H]6O)CC[C@@]56C[C@@]46C[C@@H](O)[C@]2(C)[C@@H]13
IC50 [1]: > 10 µM | IC50 [2]: > 10 µM | IC50 (MCF7): > 10 µM | IC50 (HeLa): > 10 µM | IC50 [3]: > 10 µM

C[C@H](CC(=O)[C@H](O)C(C)(C)O)[C@H]1C(=O)C[C@@]2(C)C3=CC[C@H]4C(C)(C)[C@@H](O[C@@H]5OC[C@@H](O)[C@H](O)[C@H]5O)CC[C@]4(O)CC3=CC[C@]12C
IC50 [1]: > 10 µM | IC50 [2]: > 10 µM | IC50 (MCF7): > 10 µM | IC50 (HeLa): > 10 µM | IC50 [3]: > 10 µM
